Sampled rows, rich in hits. Any-hit rate of the full collection: about 3.7%.
KCNQ1 act: potentiators or activators of KCNQ1 channel, primary screen, cell-based, thallium flux, high-throughput | Potassium voltage-gated channel subfamily KQT member 1 (Homo sapiens), P51787 | actives 0.35% (n = 310,000) | B-score at 10 µM | CHO-K1 KCNQ1, thallium flux FluxOR fluorescence; hits give high values;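 active means fluorescence ratio B-score, a plate-corrected score, at least three library SD, with initial intensity B-score within 5 SD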
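Assay system: stable KCNQ1 CHO-K1 line; medium: assay buffer, equal DMSO in all wells; timing: 90 min dye loading and 20 min compound exposure, both at room temperature; technique: kinetic FluxOR thallium fluorescence, 10-s 1-Hz baseline, 110-s post-stimulus read; read-out basis: B score of baseline-normalized fluorescence ratio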
KCNQ1 block: inhibitors of human KCNQ1 channel, primary screen, cell-based, thallium flux, high-throughput | Potassium voltage-gated channel subfamily KQT member 1 (Homo sapiens), P51787 | CHO-K1 KCNQ1, FluxOR thallium flux fluorescence; hits give high values | B-score at 10 µM | actives 1.3% (n = 310,000) | AID 2642, 2010;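 active means compounds whose thallium flux B-score, printed positive for inhibition, exceeds three library SD while starting fluorescence stays within three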;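 further: channel opened by potassium depolarization with thallium stimulus after 20 min compound exposure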
KCNK9 inh: KCNK9 potassium channel inhibitors, primary screen, HEK293 cells, thallium flux; Potassium channel subfamily K member 9 (Homo sapiens), Q9NPC2; FluxOR thallium flux fluorescence; hits give low values; B-score at 10 µM; actives 1.2% (n = 310,000);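 active means ratio B-score over 3 SD below the library mean, with starting fluorescence within 5 SD of its mean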;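 further: negative B-score means less thallium flux so channel inhibition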
Target sequence (Q9NPC2 whole entry, looked up): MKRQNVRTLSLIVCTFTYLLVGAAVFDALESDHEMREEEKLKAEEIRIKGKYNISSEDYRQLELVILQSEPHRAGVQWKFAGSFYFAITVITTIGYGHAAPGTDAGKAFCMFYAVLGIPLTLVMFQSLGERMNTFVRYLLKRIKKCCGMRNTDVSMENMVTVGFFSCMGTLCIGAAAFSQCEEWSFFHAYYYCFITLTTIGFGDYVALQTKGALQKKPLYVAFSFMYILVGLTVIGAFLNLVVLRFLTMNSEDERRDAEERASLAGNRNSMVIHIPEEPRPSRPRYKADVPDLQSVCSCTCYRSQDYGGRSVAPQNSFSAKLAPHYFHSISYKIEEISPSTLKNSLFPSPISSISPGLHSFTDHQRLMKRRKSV
KCNK3 block: human KCNK3 channel inhibitors, primary screen, CHO cells, FluxOR thallium flux, B-score | Potassium channel subfamily K member 3 (Homo sapiens), O14649 | FluxOR fluorescence; hits give low values | B-score at 10 µM | actives 0.84% (n = 340,000) | AID 602410, 2012;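 active means B-score under library mean minus 4 SD, starting fluorescence ratio at most library mean plus 5 SD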;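 further: more negative B-score means stronger inhibition of thallium flux through KCNK3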
Target sequence (O14649 whole entry, looked up): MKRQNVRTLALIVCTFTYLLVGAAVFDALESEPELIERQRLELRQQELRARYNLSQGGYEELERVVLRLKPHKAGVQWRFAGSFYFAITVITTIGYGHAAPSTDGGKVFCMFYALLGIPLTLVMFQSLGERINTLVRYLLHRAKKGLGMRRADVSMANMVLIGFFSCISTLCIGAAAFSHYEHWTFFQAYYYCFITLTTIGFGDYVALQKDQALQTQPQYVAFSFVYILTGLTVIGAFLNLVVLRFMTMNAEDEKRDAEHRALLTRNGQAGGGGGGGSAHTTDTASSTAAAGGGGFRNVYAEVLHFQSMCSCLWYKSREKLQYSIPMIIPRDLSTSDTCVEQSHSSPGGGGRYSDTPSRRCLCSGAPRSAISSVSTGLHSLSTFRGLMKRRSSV
Kir21 block: inhibitors of mouse Kir2.1 inward-rectifier potassium channel | Inward rectifier potassium channel 2 (Mus musculus), P35561 | HEK293-Kir2.1, FluxOR thallium flux fluorescence; hits give low values | B-score at 10 µM | actives 0.85% (n = 310,000);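 active means fluorescence ratio B-score at or below minus 3 SD of library scores, with starting-brightness B-score within 2 SD, cut at about -4.2 in these data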;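 further: channel flux triggered by added potassium and thallium sulfate stimulus; B-score of peak minus minimum fluorescence over baseline after thallium stimulus; more negative B-score means stronger Kir2.1 block with less thallium influx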
hERG rescue: hERG rescue from dofetilide block, primary screen, cell-based, CHO-hERG, FluxOR thallium flux, dofetilide IC70; actives 0.51% (n = 310,000); activation (rescue from dofetilide block), less the hit threshold, % at 10 µM; dofetilide IC70 present; Voltage-gated inwardly rectifying potassium channel KCNH2 (Homo sapiens), Q12809; AID 1511, 2009;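 active means activation above the mean of controls blocked by dofetilide plus 5 SD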;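 further: thallium influx through hERG after potassium depolarization seen as dye fluorescence rise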
KCNK3 confirm: retest of human KCNK3 channel inhibitors, confirmation, CHO cells, FluxOR thallium flux, triplicate. ratio percent of control, % at 10 µM. AID 651638, 2012. actives 99% (n = 2,400). FluxOR fluorescence; 0% buffer, 100% carvedilol maximal block. shares compounds with KCNK3 block;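 active means ratio percent of control, averaged over triplicates, above buffer control mean plus 5 SD, cut at about 64% in these data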;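 further: ratio is the fluorescence rise from min to max over baseline after thallium stimulus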
KCNK3 uninduced: thallium flux inhibition in non-induced cells, primary screen, counter-screen for KCNK3 inhibitor project, cell-based, non-induced KCNK3 line, FluxOR thallium, triplicate; shares compounds with KCNK3 block; non-induced KCNK3 parental cells; hits give low values; thallium flux ratio (lower = more inhibition) at 10 µM; actives 40% (n = 2,400); AID 651747, 2012;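 active means thallium flux ratio, averaged over three wells, more than 5 SD below the buffer control mean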;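 further: host cells are CHO cells without KCNK3 induction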
Each line names hits and unclear results; the compound was inactive in the other large screens (follow-up assays come after a bar, where shown).

COc1ccc(C(=O)NCC(C)(C)SCc2c(C)cc(C)cc2C)cc1	none
Cc1ccc(-n2c(C)nc3c(cnn3-c3ccc(F)cc3)c2=O)cc1C	none
COc1ccc(C)cc1S(=O)(=O)N1CCN(c2cccc(C(F)(F)F)c2)CC1	KCNK3 block -10 | KCNK3 confirm 103 | KCNK3 uninduced inactive
O=[N+]([O-])c1ccc(C2CCCC/C2=N/OCc2ccccc2F)c([N+](=O)[O-])c1 (stereo not given)	KCNQ1 block 12, KCNK3 block -8.7 | KCNK3 confirm 121 | KCNK3 uninduced inactive
O=C(NCc1ccc(Cl)cc1)c1cc2c(s1)CS(=O)(=O)C2	none
CC(=O)c1c(C)[nH]c(C(=O)Nc2ccc(Cl)c(S(=O)(=O)N(C)C)c2)c1C	KCNK3 block -11 | KCNK3 confirm 103 | KCNK3 uninduced inactive
COc1ccc(C(=O)Nc2ccc(Cl)cc2C(=O)NCc2ccco2)cc1	none
COc1ccccc1/C=C/C1C(C(=O)OCC(C)C)=C(C)N=C2SCCC(=O)N21 (stereo not given)	KCNK3 block -9.33 | KCNK3 confirm 92.3 | KCNK3 uninduced 0.16
CN(Cc1ccccc1F)C(=O)c1ccc(NC(=O)CC2SC(N3CCCCC3)=NC2=O)cc1 (stereo not given)	none (no result: KCNQ1 act, KCNQ1 block, KCNK9 inh, Kir21 block, hERG rescue)
S=C(NCc1ccco1)N1CCC(c2nc3ccccc3o2)CC1	none
COc1ccc(CCNc2ncnc3[nH]ncc23)cc1OC	none
CCCc1cc(C(=O)Nc2cc(C)ccc2O)no1	none
Cc1cccc(C(=O)NCC(=O)OCCOc2ccccc2Cl)c1	KCNK3 block -9.1 | KCNK3 confirm 86 | KCNK3 uninduced inactive
COc1ccc(CN(C(=O)c2ccco2)c2ccc(C)c(C)c2)cc1	KCNK9 inh -7.1, KCNK3 block -11 | KCNK3 confirm 105 | KCNK3 uninduced inactive
Cc1ccc2oc(=O)n(CCCOc3ccccc3C)c2c1	KCNK3 block -10.9 | KCNK3 confirm 120.7 | KCNK3 uninduced 0.142
O=C(c1cc(-c2ccccc2)nc2ccccc12)N1CCOCC1	none
COc1cccc(CN2CCN(c3ccc(F)cc3)C2=O)c1	none
N#CC1=C(N)NC(SCC(=O)Nc2ccccc2)=C(C#N)C12CCCCC2	KCNK3 block -9.48 | KCNK3 confirm 106.0 | KCNK3 uninduced 0.139
c1coc(C2Nc3cccc4cccc(c34)N2)c1	none (no result: KCNK3 block)
CCCNC(=O)CSc1nc2ccccc2c(=O)n1CCC	KCNK3 block -8.8 | KCNK3 confirm 86 | KCNK3 uninduced inactive
CCOC(=O)c1sc2nc(C)nc(NCc3ccc(Cl)cc3)c2c1C	KCNK3 block -10.6 | KCNK3 confirm 121.3 | KCNK3 uninduced 0.133
O=S(=O)(c1ccc(F)c(F)c1)N1CCC2(CC1)OCCO2	none
CSCCC(NC(=O)c1ccco1)C(=O)NCC1CCCCC1 (stereo not given)	none (no result: KCNQ1 act, KCNQ1 block, KCNK9 inh, Kir21 block, hERG rescue)
O=C(Nc1ccc(CN2CCOCC2)cc1)c1cccc(-c2cc3ccccc3oc2=O)c1	none
C/C(=N\Nc1cc(C)nc(-c2ccccc2O)n1)c1ccccc1O	KCNQ1 block 10, KCNK3 block -9.1 | KCNK3 confirm 106 | KCNK3 uninduced inactive
CC1(C)CC(=O)C(Sc2ccccc2[N+](=O)[O-])=C(O)C1	none
COc1cc(/C=C(\C#N)c2nc3ccccc3[nH]2)cc(OC)c1O	KCNK3 block -16 | KCNK3 confirm inactive | KCNK3 uninduced inactive
CC(CNC(=O)CN1C(=O)NC2(CCCCC2)C1=O)c1ccccc1 (stereo not given)	none (no result: KCNQ1 act, KCNQ1 block, KCNK9 inh, Kir21 block, hERG rescue)
CN1CCN(CCCNC(=O)c2ccc(/C=C3/Sc4ccccc4N(Cc4cccc(Cl)c4)C3=O)cc2)CC1	KCNQ1 block 11, KCNK9 inh -7.15, KCNK3 block -9.42 | KCNK3 confirm 117.7 | KCNK3 uninduced inactive
N#Cc1cc2c(nc1SCc1ccc(Cl)nc1)CCCCC2	KCNK9 inh -6.98, KCNK3 block -11.4 | KCNK3 confirm 116.0 | KCNK3 uninduced 0.159
CCOC(=O)N1CCC(N(CCN(C)C)C(=S)Nc2cc(Cl)ccc2C)CC1	none
CCc1ccc(-c2cc(C)no2)cc1S(=O)(=O)N1CCN(c2ccccc2OC)CC1	KCNK3 block -9.6 | KCNK3 confirm 83 | KCNK3 uninduced 0.15
CC(C)Sc1nc(N2CCCC2)c2c(c1C#N)CC(C)(C)OC2	KCNK3 block -10 | KCNK3 confirm 118 | KCNK3 uninduced 0.14
C=CC[C@H](CC(=O)NCCO)C(=O)N[C@H](COC(=O)[C@@H](CC=C)Cc1ccc(F)cc1)Cc1ccccc1	none (no result: KCNQ1 act, KCNQ1 block, KCNK9 inh, Kir21 block, hERG rescue)
CCCOC(=O)/C(=C\C=C\c1ccco1)NC(=O)c1ccccc1	KCNK3 block -10 | KCNK3 confirm 107 | KCNK3 uninduced 0.15
CCOc1cc(/C=C2\C(=N)N3N=C(S(C)(=O)=O)SC3=NC2=O)ccc1OCCOc1cccc(OC)c1	none
COc1cccc(-c2nc(CS(=O)(=O)CC(=O)NC3CCC(C)CC3)c(C)o2)c1 (stereo not given)	KCNK3 block -10 | KCNK3 confirm inactive | KCNK3 uninduced inactive
COc1cc(-c2nnc(SCC(=O)Nc3ccc(C(=O)O)cc3)o2)cc(OC)c1OC	none (no result: KCNQ1 act, KCNQ1 block, KCNK9 inh, Kir21 block, hERG rescue)
COc1cccc(NC(=O)c2ccc(NC(=O)C(C)(C)C)cc2)c1	none
Cc1cc(C)c(NC(=O)/C(=C/c2ccco2)c2ccccc2)c(C)c1	KCNK3 block -9 | KCNK3 confirm 108 | KCNK3 uninduced inactive
Cc1ccc(C(=O)N/C(=C\c2ccccc2)C(=O)NCCN2CCOCC2)cc1	none
COc1ccccc1CNC(=O)CN(C)CC(=O)Nc1ccc(F)c(F)c1F	none (no result: KCNQ1 act, KCNQ1 block, KCNK9 inh, Kir21 block, hERG rescue)
COc1ccc(S(=O)(=O)Nc2ccc3c(c2)CCC3)cc1	none
O=C(C1CCC1)N1CCN(c2ccnc3cc(Cl)ccc23)CC1	none
CC(C)CN(C(=O)CN(C)CC(=O)Nc1ccc(Cl)c(C(F)(F)F)c1)c1c(N)n(CC(C)C)c(=O)[nH]c1=O	none (no result: KCNQ1 act, KCNQ1 block, KCNK9 inh, Kir21 block, hERG rescue)
COc1nc2ccccc2nc1N1CCN(c2ccc(F)cc2)CC1	KCNK3 block -9.82 | KCNK3 confirm 112.7 | KCNK3 uninduced inactive
